Square brackets hold non-standard residues; d marks the D form. Peptide text beside a SMILES is read from it. * marks the point of attachment. ξ: configuration not given here. 2Nal = N[C@@H](Cc1ccc2ccccc2c1)C(=O)O; ξLys(iPr) = CC(C)NCCCCC(N)C(=O)O; Picolinoyl = O=C(c1ccccn1)*; ξR = N=C(N)NCCCC(N)C(=O)O
Key:
Rattus norvegicus [1] = assay: In vivo anti-ovulatory activity (AOA) against LHRH was determined at a dose of 10 ug in 6 rats; format: functional
Outline: (§1)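 Female 4-day cycling rats received a single subcutaneous injection of analog in corn oil between 12 and 12:30 p.m. Ova were counted on estrus. Activity is given as the number of ovulating rats over the total rats at each dose.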

Rattus norvegicus [2] = assay: In vivo anti-ovulatory activity (AOA) against LHRH was determined at a dose of 100 ug in 6 rats; format: functional; outline: as §1
Rattus norvegicus [3] = assay: In vivo anti-ovulatory activity (AOA) against LHRH was determined at a dose of 1000 ug in 6 rats; format: functional; outline: as §1
[4] = target: T1, Gonadotropin-releasing hormone receptor (Rattus norvegicus) (UniProt P30969); assay: In vitro antagonistic activity against LH release in rat pituitary cells for control.; format: functional, cell-based; settings: Pituitary gland cell
T1 sequence (whole entry): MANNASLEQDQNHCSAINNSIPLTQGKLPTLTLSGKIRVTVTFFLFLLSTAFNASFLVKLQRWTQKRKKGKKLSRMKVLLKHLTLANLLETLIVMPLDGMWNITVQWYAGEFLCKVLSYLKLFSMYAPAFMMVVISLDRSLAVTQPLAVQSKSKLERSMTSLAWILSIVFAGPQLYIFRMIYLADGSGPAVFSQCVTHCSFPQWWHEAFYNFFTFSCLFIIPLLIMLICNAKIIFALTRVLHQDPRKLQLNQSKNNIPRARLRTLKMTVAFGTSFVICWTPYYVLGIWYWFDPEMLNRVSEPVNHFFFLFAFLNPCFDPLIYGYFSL
Outline: (§2)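 Anterior pituitaries from female Sprague-Dawley rats (240-260 g, 18 rats) were minced and dispersed in Gey's solution with trypsin, DNase I and LBBI. Cells were plated in DMEM with 0.45% glucose, 25 mM HEPES, serum, T and 100 nM dexamethasone at about 3.0 × 10^5 cells/mL and cultured 4 days at 37 °C in 8% CO2. Cells were then exposed to antagonist plus 1 ng LHRH in Gey's solution with 0.3% glucose for 2 h. LH in the medium was measured by RIA as ng/mL of RP-3.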

[5] = target: T1, Gonadotropin-releasing hormone receptor (Rattus norvegicus); assay: In vitro inhibition of LH release was determined in rat pituitary cells at a dose of 0.03 ug of analogue and 1 ng of LHRH; format: functional, cell-based; settings: Pituitary gland cell; outline: as §2
[6] = target: T1, Gonadotropin-releasing hormone receptor (Rattus norvegicus); assay: In vitro inhibition of LH release was determined in rat pituitary cells at a dose of 0.1 ug of analogue and 1 ng of LHRH; format: functional, cell-based; settings: Pituitary gland cell; outline: as §2
[7] = target: T1, Gonadotropin-releasing hormone receptor (Rattus norvegicus); assay: In vitro inhibition of LH release was determined in rat pituitary cells at a dose of 0.3 ug of analogue and 1 ng of LHRH; format: functional, cell-based; settings: Pituitary gland cell; outline: as §2
Rattus norvegicus [8] = organism: Rattus norvegicus; assay: In vitro inhibition of LH release in rat pituitary cells at a dose of 1 ng LHRH in absence of the compound.; format: functional, Pituitary gland cell; parameters: unit: ng/mL; outline: as §2
[9] = target: T1, Gonadotropin-releasing hormone receptor (Rattus norvegicus); assay: In vitro inhibition of LH release in rat pituitary cells at a dose of 1 ug of analogue and 1 ng of LHRH.; format: functional, cell-based; settings: Pituitary gland cell; outline: as §2
[10] = target: T1, Gonadotropin-releasing hormone receptor (Rattus norvegicus); assay: In vitro inhibition of LH release was determined in rat pituitary cells at a dose of 10 ug of analogue and 1 ng of LHRH; format: functional, cell-based; settings: Pituitary gland cell; outline: as §2
[11] = target: T1, Gonadotropin-releasing hormone receptor (Rattus norvegicus); assay: In vitro inhibition of LH release was determined in rat pituitary cells at a dose of 100 ug of analogue and 1 ng of LHRH; format: functional, cell-based; settings: Pituitary gland cell; outline: as §2
[12] = target: T1, Gonadotropin-releasing hormone receptor (Rattus norvegicus); assay: In vitro inhibition of LH release determined in rat pituitary cells at a dose of 3 ug of analogue and 1 ng of LHRH; format: functional, cell-based; settings: Pituitary gland cell; outline: as §2
[13] = target: T1, Gonadotropin-releasing hormone receptor (Rattus norvegicus); assay: In vitro inhibition of LH release was determined in rat pituitary cells at a dose of 30 ug of analogue and 1 ng of LHRH; format: functional, cell-based; settings: Pituitary gland cell; outline: as §2
Rattus norvegicus [14] = assay: In vivo anti-ovulatory activity (AOA) against LHRH was determined at a dose of 1000 ug in 9 rats; format: functional; outline: as §1
Rattus norvegicus [15] = assay: In vivo anti-ovulatory activity (AOA) against LHRH was determined at a dose of 1 ug in 6 rats; format: functional; outline: as §1

SMILES | AOA (Rattus norvegicus [1]) | AOA (Rattus norvegicus [2]) | AOA (Rattus norvegicus [3]) | Activity [4] | Activity [5] | Activity [6] | Activity [7] | Activity (Rattus norvegicus [8]) | Activity [9] | Activity [10] | Activity [11] | Activity [12] | Activity [13] | AOA (Rattus norvegicus [14]) | AOA (Rattus norvegicus [15])
CC(=O)N[C@H](Cc1ccc2ccccc2c1)C(=O)N[C@H](Cc1cccnc1)C(=O)N[C@@H](CO)C(=O)N[C@@H](Cc1ccc(O)cc1)C(=O)N[C@H](Cc1ccc2ccccc2c1)C(=O)N[C@@H](CC(C)C)C(=O)N[C@@H](CCCN=C(N)N)C(=O)N1CCC[C@H]1C(=O)N[C@H](C)C(N)=O | 6 | 6 | 4 | 3.8 | 28 | 14 | 6 | 149 | 3 | – | – | – | – | – | –
CCNC(=O)[C@@H]1CCCN1C(=O)[C@H](CCCN=C(N)N)NC(=O)[C@H](CC(C)C)NC(=O)[C@H](Cc1ccc2ccccc2c1)NC(=O)[C@H](Cc1ccc2ccccc2c1)NC(C)=O (Ac-[2Nal][2Nal]LRP-NHEt) | – | – | – | 2.3 | – | – | – | 156 | 145 | 147 | 98 | 158 | 122 | – | –
CC(=O)NC(Cc1ccc2ccccc2c1)C(=O)N[C@@H](Cc1ccc(Cl)cc1)C(=O)N[C@@H](CO)C(=O)N[C@@H](Cc1ccc(O)cc1)C(=O)NC(Cc1ccc2ccccc2c1)C(=O)N[C@@H](CC(C)C)C(=O)N[C@@H](CCCN=C(N)N)C(=O)N1CCC[C@H]1C(=O)N[C@H](C)C(N)=O (stereo in doubt) | – | 6 | 6 | 3.8 | 39 | 29 | 14 | 149 | 6 | – | – | – | – | – | –
CC(=O)NC(Cc1ccc2ccccc2c1)C(=O)N[C@@H](CO)C(=O)N[C@@H](Cc1ccc(O)cc1)C(=O)NC(Cc1ccc2ccccc2c1)C(=O)N[C@@H](CC(C)C)C(=O)N[C@@H](CCCN=C(N)N)C(=O)N1CCC[C@H]1C(=O)N[C@H](C)C(N)=O (stereo in doubt) | – | 6 | 6 | 5.3 | – | 37 | 12 | 236 | 7 | – | – | 3 | – | – | –
CC(=O)N[C@@H](Cc1ccc2ccccc2c1)C(=O)N[C@@H](CC(C)C)C(=O)N[C@@H](CCCN=C(N)N)C(=O)N[C@@H](C)C(N)=O (Ac-[2Nal]LRA-NH2) | – | – | – | 3.5 | – | – | – | 155 | 145 | 116 | 49 | 136 | 87 | – | –
CCNC(=O)[C@@H]1CCCN1C(=O)[C@H](CCCN=C(N)N)NC(=O)[C@H](CC(C)C)NC(=O)[C@@H](Cc1ccc2ccccc2c1)NC(=O)[C@H](Cc1ccc(O)cc1)NC(=O)[C@H](CO)NC(=O)[C@@H](Cc1ccc2ccccc2c1)NC(C)=O | – | 6 | – | 3.2 | 45 | 5 | 4 | 153 | 3 | – | – | – | – | 2 | –
CC(=O)N[C@@H](Cc1ccc2ccccc2c1)C(=O)N[C@@H](CCCCNC(=O)c1ccccn1)C(=O)NC(CCCCNC(C)C)C(=O)N1CCC[C@H]1C(N)=O (some centres undefined) (Ac-[2Nal]K(Picolinoyl)[ξLys(iPr)]P-NH2) | – | – | – | 3.5 | – | – | – | 153 | 186 | 144 | 118 | 150 | 128 | – | –
CC(=O)NC(Cc1ccc2ccccc2c1)C(=O)N[C@@H](Cc1ccc(Cl)cc1)C(=O)N[C@@H](Cc1cccnc1)C(=O)N[C@@H](CO)C(=O)N[C@@H](Cc1ccc(O)cc1)C(=O)NC(Cc1ccc2ccccc2c1)C(=O)N[C@@H](CC(C)C)C(=O)N[C@@H](CCCN=C(N)N)C(=O)N1CCC[C@H]1C(=O)N[C@H](C)C(N)=O (stereo in doubt) | 0 | – | – | 3.8 | 8 | 4 | 4 | 149 | 4 | – | – | – | – | – | 5
CC(=O)N[C@@H](Cc1ccc2ccccc2c1)C(=O)N[C@@H](CCCCNC(=O)c1ccccn1)C(=O)N1CCC[C@H]1C(N)=O | – | – | – | 3.1 | – | – | – | 145 | 145 | 129 | 71 | 139 | 113 | – | –
CC(=O)NC(Cc1ccc2ccccc2c1)C(=O)N[C@@H](CCCCNC(=O)c1ccccn1)C(=O)N[C@@H](CCCN=C(N)N)C(=O)NC(C)C(N)=O (single isomer, unassigned) | – | – | – | 2.3 | – | – | – | 156 | 147 | 75 | 8 | 145 | 26 | – | –
CC(=O)N[C@@H](Cc1ccc2ccccc2c1)C(=O)N[C@@H](CCCN=C(N)N)C(=O)N[C@@H](C)C(N)=O | – | – | – | 3.5 | – | – | – | 153 | 151 | 101 | 69 | 145 | 66 | – | –
CC(=O)N[C@@H](Cc1ccc2ccccc2c1)C(=O)N[C@@H](CCCCNC(=O)c1ccccn1)C(=O)NC(CCCN=C(N)N)C(=O)N1CCC[C@H]1C(N)=O (some centres undefined) (Ac-[2Nal]K(Picolinoyl)[ξR]P-NH2) | – | – | – | 3.5 | – | – | – | 153 | 148 | 132 | 63 | 145 | 136 | – | –
CCNC(=O)[C@@H]1CCCN1C(=O)[C@H](CCCN=C(N)N)NC(=O)[C@H](CC(C)C)NC(=O)[C@H](Cc1ccc2ccccc2c1)NC(C)=O (Ac-[2Nal]LRP-NHEt) | – | – | – | 3.1 | – | – | – | 145 | 148 | 88 | 9 | 120 | 25 | – | –
CC(=O)N[C@@H](Cc1ccc2ccccc2c1)C(=O)N[C@@H](Cc1ccc(O)cc1)C(=O)N[C@@H](Cc1ccc2ccccc2c1)C(=O)N[C@@H](CCCN=C(N)N)C(=O)N[C@@H](C)C(N)=O (Ac-[2Nal]Y[2Nal]RA-NH2) | – | – | – | 2.3 | – | – | – | 156 | 142 | 121 | 21 | 135 | 66 | – | –
